# Experimental data as given in ChEMBL document CHEMBL1126931, “Synthesis of 20-hydroxy-, 20-amino-, and 20-nitro-14-hydroxy-21-nor-5 beta,14 beta-pregnane C-3 glycosides and related derivatives: structure-activity relationships of pregnanes that bind to the digitalis receptor” (J Med Chem, 1993).
# Target: Sodium/potassium-transporting ATPase
# Experiment: Inhibition of [3H]- ouabain binding to digitalis receptor
# Assay type: protein-complex assay, Cavia porcellus
# Method in brief: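 Radioligand binding to the digitalis receptor recognition site of heart muscle, read as displacement of [3H]ouabain.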
row,Structure (SMILES),IC50 [nM]
1,CC1O[C@@H](O[C@H]2CC[C@@]3(C)[C@H](CC[C@@H]4[C@@H]3CC[C@]3(C)[C@@H](CO)CC[C@]43O)C2)C[C@@H](O)[C@@H]1O (stereo partly specified),610
2,CC1O[C@@H](O[C@H]2CC[C@@]3(C)[C@H](CC[C@@H]4[C@@H]3CC[C@]3(C)[C@@H](C[N+](=O)[O-])CC[C@]43O)C2)C[C@@H](O)[C@@H]1O (stereo partly specified),88
3,C[C@H]1O[C@H](O[C@H]2CC[C@@]3(C)[C@H](CC[C@@H]4[C@@H]3CC[C@]3(C)[C@@H](C(=O)CO)CC[C@]43O)C2)[C@H](O)[C@H](O)[C@H]1O,1070
4,CC1O[C@@H](O[C@H]2CC[C@@]3(C)[C@H](CC[C@@H]4[C@@H]3CC[C@]3(C)[C@@H](CO)CC[C@]43O)C2)C(O)[C@@H](O)[C@H]1O (stereo partly specified),360
5,CC1O[C@@H](O[C@H]2CC[C@@]3(C)[C@H](CC[C@@H]4[C@@H]3CC[C@]3(C)[C@@H](C[N+](=O)[O-])CC[C@]43O)C2)C(O)[C@@H](O)[C@H]1O (stereo partly specified),12
6,CC1O[C@@H](O[C@H]2CC[C@@]3(C)[C@H](CC[C@@H]4[C@@H]3CC[C@]3(C)[C@@H](C(=O)O)CC[C@]43O)C2)C[C@@H](O)[C@@H]1O (stereo partly specified),36000
7,COC(=O)[C@H]1CC[C@]2(O)[C@@H]3CC[C@@H]4C[C@@H](O[C@H]5C[C@@H](O)[C@H](O)C(C)O5)CC[C@]4(C)[C@H]3CC[C@]12C (stereo partly specified),15000
8,CC1O[C@@H](O[C@H]2CC[C@@]3(C)[C@H](CC[C@@H]4[C@@H]3CC[C@]3(C)[C@@H](CN)CC[C@]43O)C2)C(O)[C@@H](O)[C@H]1O (stereo partly specified),99
9,CC1O[C@@H](O[C@H]2CC[C@@]3(C)[C@H](CC[C@@H]4[C@@H]3CC[C@]3(C)[C@@H](CC[N+](=O)[O-])CC[C@]43O)C2)C(O)[C@@H](O)[C@H]1O (stereo partly specified),45
10,C[C@H]1O[C@@H](O[C@H]2CC[C@@]3(C)[C@H](CC[C@@H]4[C@@H]3CC[C@]3(C)[C@@H](CN)CC[C@]43O)C2)C[C@@H](O)[C@@H]1O,270
11,C[C@H]1O[C@@H](O[C@H]2[C@@H](O)C[C@H](O[C@H]3[C@@H](O)C[C@H](O[C@H]4CC[C@@]5(C)[C@H](CC[C@@H]6[C@@H]5CC[C@]5(C)[C@@H](C7=CC(=O)OC7)CC[C@]65O)C4)O[C@@H]3C)O[C@@H]2C)C[C@H](O)[C@@H]1O [DIGITOXIN],8
